Experimental data pooled from the literature.
Target: Phosphatidylinositol 4,5-bisphosphate 3-kinase catalytic subunit gamma isoform (PIK3CG, Homo sapiens, UniProt P48736)

C[C@@]1(Cc2ccc(C#N)cc2)C(=O)N(c2cc(Cl)cc(Cl)c2)c2ncc(C(=O)NC3(c4nc(C5CCC5)no4)CC3)n21 has a remaining binding of 95% (cell-free assay; competition with immobilised ligand; 1 µM).
The remaining binding of CN(C)c1nccc(-c2cnn3ncccc23)n1 is reported as 76% (binding; 1 µM).
COCCOc1nc(-c2ccc(Cl)nc2)nc2c1CN(C(=O)c1ncn3ccccc13)CC2 has a remaining binding of 100% (cell-free assay; competition with immobilised ligand; 0.1 µM).
For CC(C)(C)c1ccc(-c2nc(CBr)nn2-c2cccc(O)c2)cc1, the remaining binding was 94% (cell-free assay; competition with immobilised ligand; 10 µM).
C[C@@H]1CCN(c2nccc(-c3cnn4ncccc34)n2)C1 has a remaining binding of 58% (binding; 1 µM).
COC(=O)Nc1nc2ccc(C(=O)c3ccccc3)cc2[nH]1 gave a remaining binding of 18% (cell-free assay; competition with immobilised ligand; 10 µM).
The remaining binding of O=C(O)[C@@H]1[C@@H](Cn2nnc3ccccc3c2=O)CC[C@H]1C(=O)c1ccc(OCCC2CCOCC2)cc1 is reported as 100% (cell-free assay; competition with immobilised ligand; 1 µM).
O=C(Nc1c[nH]nc1C(=O)NC1CCNCC1)c1cc(F)cc(F)c1 has a remaining binding of 100% (binding; competition with immobilised ligand; 1 µM).
With O=C(c1ccc(Nc2ncc(Cl)c(-c3cc4ccccc4s3)n2)cc1)N1CCC(N2CCCC2)CC1 the remaining binding was 87% (binding; competition with immobilised ligand; 1 µM).
With COc1cnc(Nc2cccc(S(N)(=O)=O)c2)nc1N1CCN(c2ccccc2)CC1 the remaining binding was 94% (binding; competition with immobilised ligand; 1 µM).
CCN1CCN(Cc2ccc(C(=O)Nc3ccc(C)c(Oc4ccc5c(c4)CC(=O)N5)c3)cc2C(F)(F)F)CC1 gave a remaining binding of 93% (binding; competition with immobilised ligand; 1 µM).
CC1CCCN1c1nccc(-c2cnn3ncccc23)n1 (stereo not drawn) gave a remaining binding of 100% (binding; 1 µM).
With CCCOc1ccc([C@H]2[C@H](C(=O)O)[C@@H](c3ccc4c(c3)OCO4)CN2CC(=O)Nc2c(CC)cccc2CC)cc1 the remaining binding was 68% (cell-free assay; competition with immobilised ligand; 1 µM).
N[C@H]1CCN(c2nccc(-c3cnn4ncccc34)n2)C1 has a remaining binding of 100% (binding; 1 µM).
The remaining binding of O=C(NCCCN1CCOCC1)c1ccc(Nc2nccc(-c3cc4ccccc4s3)n2)cc1 is reported as 20% (binding; competition with immobilised ligand; 1 µM).
The remaining binding of CN(C)c1ncc(F)c(-c2cnn3ncccc23)n1 is reported as 90% (binding; 1 µM).
The remaining binding of CC(C)CC(=O)N1CCc2nc(-c3ccc(Br)cc3)nc(N(C)Cc3ccccc3)c2C1 is reported as 100% (cell-free assay; competition with immobilised ligand; 0.1 µM).
With Nc1ncc2c(n1)-c1c([nH]c3ccc(C#CC4CC4)cc13)CCCC2 the remaining binding was 77% (binding; competition with immobilised ligand; 1 µM).
N#Cc1ccc(Nc2ccc3[nH]c(=O)[nH]c3c2)c(Cl)c1 gave a remaining binding of 92% (cell-free assay; competition with immobilised ligand; 1 µM).
The remaining binding of F[C@@H]1CCN(c2nccc(-c3cnn4ncccc34)n2)C1 is reported as 100% (binding; 1 µM).
For C[C@@H](c1cccc(C#N)c1)n1cc(Cl)cc(C(N)=O)c1=N, the remaining binding was 100% (cell-free assay; competition with immobilised ligand; 1 µM).
With O=C(c1ccc(Nc2ncc(Cl)c(-c3ccc(Cl)s3)n2)cc1)N1CCC(N2CCCC2)CC1 the remaining binding was 90% (binding; competition with immobilised ligand; 1 µM).
C[C@@H](c1ccc(-n2cnc3c(N)ncnc32)cc1)N1CCc2nn(C)c(Cc3ccccc3)c2C1=O has a remaining binding of 85% (binding; competition with immobilised ligand; 0.1 µM).
c1cncc(-c2cccc(Nc3nccc(NC4CCCCC4)n3)c2)c1 has a remaining binding of 69% (binding; competition with immobilised ligand; 10 µM).
